T cruzi inh = inhibitors of intracellular T. cruzi growth, primary screen, luminescence, NIH3T3 host cells | T. cruzi beta-gal in NIH3T3, 90 h | inhibition, % (test concentration not listed) | 300,000 tested, 1.4% active | AID 1885, 2009;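 active = mean inhibition across valid replicates above about 55%, limit read from the data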;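 also: signal also drops with host cell toxicity which is not excluded here; 0% = plate median of DMSO wells and 100% = zero luminescence signal; higher percent means less beta-gal luminescence so fewer parasites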
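System: Mouse NIH/3T3 fibroblasts infected with β-gal-expressing T. cruzi Tulahuen C4 | Quantity: NIH/3T3 cells, 5,000 per well | Reagent: 5000 reporter trypomastigotes per well | Dosing: Compound pinned at 50 nL/well, DMSO | Schedule: 3 h host attachment, then at least 90 h co-culture | Detection: GalScreen luminescence, 60 min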
NR1D1 modulator = modulators of Rev-erb alpha DNA binding, primary screen, biochemical, FITC-DNA, fluorescence polarization, uHTS; Nuclear receptor subfamily 1 group D member 1 (Homo sapiens), P20393; Rev-erbα–FITC-DNA binding, 90 min; activity, % at 10 µM; 370,000 tested, 0.79% active; AID 1259318, 2017;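 active = activity above about 14%, limit read from the data; passing the limit was not always enough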;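 also: 0% = DMSO wells with 35 nM protein and 100% = DMSO wells with 750 nM protein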
Target sequence (P20393 whole entry, looked up): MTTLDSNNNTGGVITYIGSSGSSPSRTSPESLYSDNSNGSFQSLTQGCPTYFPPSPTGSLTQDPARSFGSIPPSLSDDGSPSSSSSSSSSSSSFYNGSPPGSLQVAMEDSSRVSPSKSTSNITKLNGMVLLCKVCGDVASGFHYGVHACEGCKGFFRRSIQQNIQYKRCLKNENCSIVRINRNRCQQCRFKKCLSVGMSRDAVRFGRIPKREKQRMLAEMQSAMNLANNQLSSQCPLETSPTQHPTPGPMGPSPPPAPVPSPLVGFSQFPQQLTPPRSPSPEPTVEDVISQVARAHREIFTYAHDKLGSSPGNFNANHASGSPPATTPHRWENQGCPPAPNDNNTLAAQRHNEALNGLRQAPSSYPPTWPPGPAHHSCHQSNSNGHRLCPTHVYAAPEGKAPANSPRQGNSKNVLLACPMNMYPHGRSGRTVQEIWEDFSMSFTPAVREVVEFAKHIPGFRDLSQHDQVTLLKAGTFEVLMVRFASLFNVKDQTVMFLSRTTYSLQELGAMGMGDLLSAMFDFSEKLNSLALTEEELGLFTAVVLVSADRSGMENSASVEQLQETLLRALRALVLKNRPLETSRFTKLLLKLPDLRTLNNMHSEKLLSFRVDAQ
TAG inh = inhibitors of triacylglycerol accumulation, primary screen, cell-based, uHTS, fluorescence, H9c2 | 230,000 tested, 0.66% active | H9c2 cells, Nile Red lipid (TAG) fluorescence; cells loaded with 200 µM oleic acid | inhibition, % at 12.5 µM;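 active = pattern-corrected inhibition of lipid staining of at least 50% with the nuclear-stain viability signal not falling by more than 50%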;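 also: 0% = DMSO wells and 100% = triacsin C control wells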
PG9 binder = binders of HIV-1 gp120 antibody PG9, primary screen, biochemical, TR-FRET; TR-FRET gp120-PG9 antibody binding; inhibition, % at 6.7 µM; 360,000 tested, 0.43% active; AID 624416, 2012; in the data active = inhibition above about 8.5%
iPSC survival up = enhancers of single-cell hiPSC survival, primary screen, ATPlite luminescence. 360,000 tested, 0.044% active. 100% = ROCK inhibitor wells, 0% = DMSO. survival enhancement, % at 20 µM; in the data active = survival enhancement above about 18%;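 also: cells exposed to compounds for 16 hours before the ATP read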
beta cell repl = inducers of MIN6 beta-cell proliferation, primary screen, ATP luminescence, uHTS. AID 2380, 2010. proliferation, % at 10 µM. MIN6 cells proliferation, ATPlite luminescence, 48 h; cells starved in 0.2% serum; 100% = growth in 10% serum. 330,000 tested, 0.29% active;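 active = compounds whose signal lies at least 3.5 SD above the mean of all wells on their plate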;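 also: 0% = DMSO-treated cells in low-serum medium and 100% = 10% serum control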
PG9 bind confirm = binders of anti-gp120 antibody PG9, confirmation, biochemical, TR-FRET | TR-FRET PG9 antibody binding | shares compounds with PG9 binder | inhibition, % at 6.7 µM | AID 651571, 2012 | 1,500 tested, 90% active; in the data active = inhibition above about 9%
PGV04 counter = binders of control antibody PGV04, counter-screen for PG9 antibody binder project, biochemical, TR-FRET, distinct HIV envelope site. inhibition, % at 6.7 µM. TR-FRET PGV04 antibody-gp120 binding. shares compounds with PG9 binder. 1,500 tested, 95% active. AID 651604, 2012; in the data active = inhibition above about 9.5%
PG9 binder DR = small-molecule binders of antibody PG9, dose response, biochemical, TR-FRET, HIV-1 gp120 antibody. 95 tested, under 10 active. TR-FRET PG9 antibody-gp120 binding inhibition. IC50, µM. shares compounds with PG9 binder. AID 651848, 2012; in the data active = IC50 below about 10 µM
PGV04 binding DR = binders of control antibody PGV04, dose response, counter-screen for PG9 antibody binder project, biochemical, TR-FRET, distinct HIV envelope site | 95 tested, 20% active | AID 651937, 2012 | shares compounds with PG9 binder | TR-FRET binding to control antibody PGV04 | IC50, µM
PG126 DR counter = binders of control antibody PG126, dose response, counter-screen for PG9 antibody binder project, biochemical, TR-FRET, distinct HIV envelope site; shares compounds with PG9 binder; TR-FRET binding to antibody PG126, counterscreen; IC50, µM; 95 tested, 20% active
An asterisk follows results filed as active; i = inactive; . = not tested or not shown. The list is not random: actives were taken first. Their share in the collection is about 2.9%. Rule as the data show it, unless noted: active = IC50 below about 9 µM; inactive = the rest.

SMILES	T cruzi inh	NR1D1 modulator	TAG inh	PG9 binder	iPSC survival up	beta cell repl	PG9 bind confirm	PGV04 counter	others
COc1ccc(CN(C2CCCCC2C)S(=O)(=O)c2ccc(S(=O)(=O)N(C)C)cc2)cc1OC (stereo unspecified)	44	-6	.	-2	-1	1	.	.
COc1nc(-c2ccc(C)cc2)ccc1-c1noc(-c2ccco2)n1	-13	0	-10	1	-2	-1	.	.
C/C(=N\NC(=O)c1ccco1)c1cccc2ccccc12	1	5	.	-2	0	-5	.	.
CCc1nc2ccc(C(=O)Nc3cc(-c4ccccc4)ccc3OC)cn2c1N(C)Cc1ccc(Cl)cc1	.	1	47	-1	8	.	.	.
CN(c1ccc(C(=O)COC(=O)C2CC2)cc1)S(C)(=O)=O	.	4	-6	14*	4	-4	18*	20*
COc1ccc(-c2c(Sc3ccccc3)c3cc(-c4ccc(OC)c(F)c4)ccc3n2C)cc1	.	3	.	27*	0	.	-13	36*
Cc1onc(-c2ccccc2Cl)c1C(=O)Nc1nnc(-c2ccc(Br)cc2)s1	3	0	4	27*	3	-6	31*	49*
CCOc1ccc(C)cc1S(=O)(=O)n1ccnc1	-20	2	3	-1	0	0	.	.
Cc1nnc(SCC(=O)NCc2ccco2)n1Cc1ccccc1	-24	-5	17	-1	4	1	.	.
CCc1ccccc1NS(=O)(=O)c1ccc2[nH]cc(C(=O)NC3CCCC3)c(=O)c2c1	5	12	.	12*	1	0	19*	20*
COc1ccc(CNC(=O)C2CC(c3cccc([N+](=O)[O-])c3)=NO2)cc1 (stereo unspecified)	-24	0	.	1	5	-1	.	.
COc1ccc(CC(=O)Nc2ccc(N3CCN(c4ccc(OC)cc4)CC3)c(C#N)c2)cc1	-4	8	36	9.1*	-4	-1	18*	24*
CCn1c2ccccc2c2cc(CN3CCN(S(=O)(=O)Cc4ccccc4)CC3)ccc21	36	1	.	14*	1	0	16*	26*
CC(=O)c1ccc(N2CCN(S(=O)(=O)c3cccc(S(=O)(=O)N4CCOCC4)c3)CC2)cc1	25	14	-58	16*	-1	-1	18*	27*
O=c1[nH]c2cc(O)ccc2c2ccccc12	.	-3	-6	37*	1	.	38*	47*
CCOc1ccc(CC(=O)Nc2c(C(=O)Nc3ccccc3)oc3ccccc23)cc1OCC	24	13	46	23*	0	0	22*	33*
Cc1cccc2cc(CN(Cc3ccco3)C(=O)c3ccncc3)c(=O)[nH]c12	-3	-1	-2	9.3*	9	0	8	10*
C=CCNC(=O)COc1ccc(Oc2ccccc2)cc1	2	9	11	-1	2	-1	.	.
COC(=O)c1sc(NC(=O)CSc2nc3cccnc3n2C)nc1C	4	3	.	22*	0	-4	33*	45*
COc1ccc2c(c1)C(C)CC(C)(C)N2C(=O)CSc1ncn[nH]1 (stereo unspecified)	-6	-7	.	16*	2	4	11*	15*
CCC(C)NC(=O)N1c2ccccc2Sc2ccccc21 (stereo unspecified)	24	3	-1	-3	-1	-1	.	.
Cc1ccc(OCc2ccc(C(=O)Nc3nccs3)o2)cc1	-1	0	1	14*	0	-3	15*	21*
CSc1nnc(CCNS(=O)(=O)c2ccc(Br)cc2)n1C	0	0	.	0	0	4	.	.
CCOC(=O)c1sc(=S)[nH]c1C	.	1	-8	19*	0	.	11*	9	PG9 binder DR=i;PGV04 binding DR=i;PG126 DR counter=i
O=C(Nc1nccs1)c1ccc(COc2ccccc2)o1	-17	8	-3	9.3*	1	-2	13*	20*
SMILES	T cruzi inh	NR1D1 modulator	TAG inh	PG9 binder	iPSC survival up	beta cell repl	PG9 bind confirm	PGV04 counter	others
CN1c2cccc3cccc(c23)N(C)C1(C)C	20	2	-18	3	-1	-1	.	.
CCCC1=Nc2cc(C(=O)NCCCN3CCOCC3)ccc2Sc2ccccc21	20	4	.	12*	0	-2	11*	15*
CC(C)(CC(=O)O)CC(=O)Nc1ccc(Cl)c(Cl)c1	-4	8	-8	-3	1	-1	.	.
COc1ccc(-c2nc3c(C)cc(Br)cn3c2CC2CCCCC2)cc1OC	.	3	.	14*	-1	.	22*	27*
S=c1nc[nH]c2c1[nH]c1ccc(Cl)cc12	-16	-7	-11	34*	-1	1	15*	17*
CC(=O)c1ccc(OCCCC(=O)Nc2nnc(C3CC3)s2)cc1	.	-1	-4	8.7*	3	1	18*	25*
c1ccc2c(c1)Oc1ccccc1S2	.	-4	.	-2	0	1	.	.
Cc1ccccc1NC(=O)CCC(=O)OCC(=O)c1ccc(-c2ccccc2)cc1	-7	0	0	13*	8	7	13*	24*
CC(=O)Oc1ccccc1Cn1c(C)c(C(=O)NCc2cccc(Cl)c2)sc1=O	.	-8	30	0	1	.	.	.
c1ccc(-c2cc3nc(NCc4cccs4)ccn3n2)cc1	.	1	-12	-2	0	.	.	.
